In paper PMC6682128 (ACS Omega, 2019):

Experiment: Cytotoxicity assay
Format: cell-based
Details: human
Summary of the method: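 Replicon cells (Huh5-2, Huh7.5-3a or Huh7.5-4a) were seeded at 10^4 per well and grown 24 h in complete DMEM. They were then exposed for three days to serial dilutions of test compound or DMSO solvent. Lysates were assayed for ATP by chemiluminescence, normalised to Bradford total protein. CC50 was obtained by nonlinear regression against log concentration.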

| Compound | CC50 at 3 days |
| --- | --- |
| CCCCOC(=O)N[C@H](C(=O)N1CCC[C@H]1C(=O)Nc1ccc(C#CC#Cc2ccc(NC(=O)[C@@H]3CCCN3C(=O)[C@@H](NC(=O)OCCCC)C(C)C)cc2)cc1)C(C)C [1c, Dibutyl((2S,2′S)-((2S,2′S)-(((buta-1,3-diyne-1,4-diylbis(4,1-phenylene))bis(azanediyl))bis(carbonyl))bis(pyrrolidine-2,1-diyl))bis(3-methyl-1-oxobutane-1,2-diyl))dicarbamate] | > 20 µM |
| CCCCOC(=O)N[C@H](C(=O)N1CCC[C@H]1C(=O)Nc1cccc(C#CC#Cc2cccc(NC(=O)[C@@H]3CCCN3C(=O)[C@@H](NC(=O)OCCCC)[C@@H](C)CC)c2)c1)[C@H](C)CC [2i, Butyl((2S,3S)-1-((S)-2-((3-((3-((S)-1-((butoxycarbonyl)-L-alloisoleucyl)pyrrolidine-2-carboxamido)phenyl)buta-1,3-diyn-1-yl)phenyl)carbamoyl)pyrrolidin-1-yl)-3-methyl-1-oxopentan-2-yl)carbamate] | > 10 µM |
| CCCCOC(=O)N[C@H](C(=O)N1CCC[C@H]1C(=O)Nc1cccc(C#CC#Cc2cccc(NC(=O)[C@@H]3CCCN3C(=O)[C@@H](NC(=O)OCCCC)C(C)C)c2)c1)C(C)C [2c, Dibutyl((2S,2′S)-((2S,2′S)-(((buta-1,3-diyne-1,4-diylbis(3,1-phenylene))bis(azanediyl))bis(carbonyl))bis(pyrrolidine-2,1-diyl))bis(3-methyl-1-oxobutane-1,2-diyl))dicarbamate] | > 10 µM |
| CCOC(=O)N[C@@H](CC(C)C)C(=O)N1CCC[C@H]1C(=O)Nc1ccc(C#CC#Cc2ccc(NC(=O)[C@@H]3CCCN3C(=O)[C@H](CC(C)C)NC(=O)OCC)cc2)cc1 [1f, Diethyl((2S,2′S)-((2S,2′S)-(((buta-1,3-diyne-1,4-diylbis(4,1-phenylene))bis(azanediyl))bis(carbonyl))bis(pyrrolidine-2,1-diyl))bis(4-methyl-1-oxopentane-1,2-diyl))dicarbamate] | > 10 µM |
| CCOC(=O)N[C@H](C(=O)N1CCC[C@@H]1C(=O)Nc1ccc(C#CC#Cc2ccc(NC(=O)[C@H]3CCCN3C(=O)[C@@H](NC(=O)OCC)C(C)C)cc2)cc1)C(C)C [1j, Diethyl((2S,2′S)-((2R,2′R)-(((buta-1,3-diyne-1,4-diylbis(4,1-phenylene))bis(azanediyl))bis(carbonyl))bis(pyrrolidine-2,1-diyl))bis(3-methyl-1-oxobutane-1,2-diyl))dicarbamate] | > 10 µM |
| CCOC(=O)N[C@H](C(=O)N1CCC[C@H]1C(=O)Nc1cccc(C#CC#Cc2cccc(NC(=O)[C@@H]3CCCN3C(=O)[C@@H](NC(=O)OCC)C(C)C)c2)c1)C(C)C [2b, Diethyl((2S,2′S)-((2S,2′S)-(((buta-1,3-diyne-1,4-diylbis(3,1-phenylene))bis(azanediyl))bis(carbonyl))bis(pyrrolidine-2,1-diyl))bis(3-methyl-1-oxobutane-1,2-diyl))dicarbamate] | > 200 µM |
| CCOC(=O)N[C@@H](CC(C)C)C(=O)N1CCC[C@@H]1C(=O)Nc1ccc(C#CC#Cc2ccc(NC(=O)[C@H]3CCCN3C(=O)[C@H](CC(C)C)NC(=O)OCC)cc2)cc1 [1l, Diethyl((2S,2′S)-((2R,2′R)-(((buta-1,3-diyne-1,4-diylbis(4,1-phenylene))bis(azanediyl))bis(carbonyl))bis(pyrrolidine-2,1-diyl))bis(4-methyl-1-oxopentane-1,2-diyl))dicarbamate] | > 10 µM |
| CCCCOC(=O)N[C@@H](CC(C)C)C(=O)N1CCC[C@H]1C(=O)Nc1cccc(C#CC#Cc2cccc(NC(=O)[C@@H]3CCCN3C(=O)[C@H](CC(C)C)NC(=O)OCCCC)c2)c1 [2g, Dibutyl((2S,2′S)-((2S,2′S)-(((buta-1,3-diyne-1,4-diylbis(3,1-phenylene))bis(azanediyl))bis(carbonyl))bis(pyrrolidine-2,1-diyl))bis(4-methyl-1-oxopentane-1,2-diyl))dicarbamate] | > 10 µM |
| CCCCOC(=O)N[C@@H](CC(C)C)C(=O)N1CCC[C@H]1C(=O)Nc1ccc(C#CC#Cc2ccc(NC(=O)[C@@H]3CCCN3C(=O)[C@H](CC(C)C)NC(=O)OCCCC)cc2)cc1 [1g, Dibutyl((2S,2′S)-((2S,2′S)-(((buta-1,3-diyne-1,4-diylbis(4,1-phenylene))bis(azanediyl))bis(carbonyl))bis(pyrrolidine-2,1-diyl))bis(4-methyl-1-oxopentane-1,2-diyl))dicarbamate] | > 10 µM |
| COC(=O)N[C@@H](CC(C)C)C(=O)N1CCC[C@H]1C(=O)Nc1cccc(C#CC#Cc2cccc(NC(=O)[C@@H]3CCCN3C(=O)[C@H](CC(C)C)NC(=O)OC)c2)c1 [2o, Dimethyl((2S,2′S)-((2S,2′S)-(((buta-1,3-diyne-1,4-diylbis(3,1-phenylene))bis(azanediyl))bis(carbonyl))bis(pyrrolidine-2,1-diyl))bis(4-methyl-1-oxopentane-1,2-diyl))dicarbamate] | > 20 µM |
| CCOC(=O)N[C@H](C(=O)N1CCC[C@H]1C(=O)Nc1cccc(C#CC#Cc2cccc(NC(=O)[C@@H]3CCCN3C(=O)[C@@H](NC(=O)OCC)[C@@H](C)CC)c2)c1)[C@H](C)CC [2h, Ethyl((2S,3S)-1-((S)-2-((3-((3-((S)-1-((ethoxycarbonyl)-L-alloisoleucyl)pyrrolidine-2-carboxamido)phenyl)buta-1,3-diyn-1-yl)phenyl)carbamoyl)pyrrolidin-1-yl)-3-methyl-1-oxopentan-2-yl)carbamate] | > 200 µM |
| CCOC(=O)N[C@H](C(=O)N1CCC[C@@H]1C(=O)Nc1cccc(C#CC#Cc2cccc(NC(=O)[C@H]3CCCN3C(=O)[C@@H](NC(=O)OCC)C(C)C)c2)c1)C(C)C [2j, Diethyl((2S,2′S)-((2R,2′R)-(((buta-1,3-diyne-1,4-diylbis(3,1-phenylene))bis(azanediyl))bis(carbonyl))bis(pyrrolidine-2,1-diyl))bis(3-methyl-1-oxobutane-1,2-diyl))dicarbamate] | > 10 µM |
| CCOC(=O)N[C@H](C(=O)N1CCC[C@H]1C(=O)Nc1ccc(C#CC#Cc2ccc(NC(=O)[C@@H]3CCCN3C(=O)[C@@H](NC(=O)OCC)C(C)CC)cc2)cc1)C(C)CC (stereo partly drawn) [1h, Diethyl((2S,2′S)-((2S,2′S)-(((buta-1,3-diyne-1,4-diylbis(4,1-phenylene))bis(azanediyl))bis(carbonyl))bis(pyrrolidine-2,1-diyl))bis(3-methyl-1-oxopentane-1,2-diyl))dicarbamate] | > 10 µM |
| CCCCOC(=O)N[C@H](C(=O)N1CCC[C@H]1C(=O)Nc1ccc(C#CC#Cc2ccc(NC(=O)[C@@H]3CCCN3C(=O)[C@@H](NC(=O)OCCCC)C(C)CC)cc2)cc1)C(C)CC (stereo partly drawn) [1i, Dibutyl((2S,2′S)-((2S,2′S)-(((buta-1,3-diyne-1,4-diylbis(4,1-phenylene))bis(azanediyl))bis(carbonyl))bis(pyrrolidine-2,1-diyl))bis(3-methyl-1-oxopentane-1,2-diyl))dicarbamate] | > 10 µM |
| CC(C)C[C@H](NC(=O)OCc1ccccc1)C(=O)N1CCC[C@H]1C(=O)Nc1ccc(C#CC#Cc2ccc(NC(=O)[C@@H]3CCCN3C(=O)[C@H](CC(C)C)NC(=O)OCc3ccccc3)cc2)cc1 [1o, Dibenzyl((2S,2′S)-((2S,2′S)-(((buta-1,3-diyne-1,4-diylbis(4,1-phenylene))bis(azanediyl))bis(carbonyl))bis(pyrrolidine-2,1-diyl))bis(4-methyl-1-oxopentane-1,2-diyl))dicarbamate] | > 10 µM |
